The target of test [1] is Dual specificity protein phosphatase 3 (Homo sapiens, UniProt P51452). Description: Compound was evaluated for the inhibition constant against dual specificity phosphatase VHR. The essentials:
(§1)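 pNPP hydrolysis in pH 7.0 buffer of 50 mM 3,3-dimethylglutarate, 1 mM EDTA, ionic strength 0.15 M with NaCl. Reaction started with enzyme and stopped after 2–3 min with 1 N NaOH. Nonenzymatic substrate hydrolysis subtracted via an enzyme-free control. Initial rates taken at eight pNPP levels (0.2–5 Km) at each of three fixed inhibitor concentrations to obtain the inhibition constant.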

In test [2] the target is T1, Tyrosine-protein phosphatase non-receptor type 1 (Homo sapiens, UniProt P18031).
T1 sequence (P18031 whole entry): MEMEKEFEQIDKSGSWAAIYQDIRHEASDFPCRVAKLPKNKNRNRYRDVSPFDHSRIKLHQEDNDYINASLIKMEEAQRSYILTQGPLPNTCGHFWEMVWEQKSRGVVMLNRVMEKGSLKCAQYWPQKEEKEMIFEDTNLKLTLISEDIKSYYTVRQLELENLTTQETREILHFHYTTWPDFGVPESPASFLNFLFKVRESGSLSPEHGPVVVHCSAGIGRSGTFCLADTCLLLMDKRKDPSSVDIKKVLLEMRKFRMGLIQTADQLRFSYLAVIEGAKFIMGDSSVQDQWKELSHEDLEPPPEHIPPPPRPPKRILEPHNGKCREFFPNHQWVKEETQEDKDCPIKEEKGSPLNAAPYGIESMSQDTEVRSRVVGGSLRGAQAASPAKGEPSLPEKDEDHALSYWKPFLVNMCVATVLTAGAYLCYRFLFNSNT
Briefly: Compound was evaluated for the inhibition constant against Protein-tyrosine phosphatase (PTP1B ). An outline of the steps:
as §1

Chain of Dual specificity protein phosphatase 3 (P51452 whole entry): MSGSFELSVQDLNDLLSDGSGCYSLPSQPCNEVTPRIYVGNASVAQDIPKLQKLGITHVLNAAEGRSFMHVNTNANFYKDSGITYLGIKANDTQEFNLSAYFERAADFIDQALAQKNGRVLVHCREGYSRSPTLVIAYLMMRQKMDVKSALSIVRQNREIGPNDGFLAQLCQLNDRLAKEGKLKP

For orientation: Ki means the equilibrium dissociation constant of an inhibitor or competing ligand from its target. As for `O=P(O)(O)COc1ccc(Cc2ccc(O)cc2)cc1`, the results for the inhibition constant Ki in test [1] and in test [2] were 1300 µM and 47 µM, respectively.
For `O=P(O)(O)COc1cccc2c1ccc1ccccc12`, in that order: 570 µM and 410 µM.
Consider `O=P(O)(O)COc1cccc2ccccc12`, for which the inhibition constant (Ki) turned out to be 4800 µM in test [1] and 1300 µM in test [2].
For `O=C(O)Cc1ccc(OCP(=O)(O)O)cc1`, in that order: 2600 µM and 1100 µM.
On the same counts, the results for `O=P(O)(O)COc1ccc2ccccc2c1` are 5700 µM and 1300 µM.
On to `O=P(O)(O)COc1ccccc1` [PHENOXYMETHYLPHOSPHONATE], for which the figures for the Ki in test [1] and in test [2] were 26000 µM and 3300 µM, respectively.

Source of the values: ChEMBL document CHEMBL1133075, “Synthesis and characterization of a novel class of protein tyrosine phosphatase inhibitors” (Bioorg Med Chem Lett, 2000).
